# From PubChem BioAssay
# FXIa inh: inhibitors of human coagulation factor XIa; P03951; purified FXIa, Boc-Glu-Ala-Arg-AMC fluorogenic substrate; inhibition, % at 5 µM; 220,000 compounds, 0.14% hits;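 active means inhibition of at least 40%; inactive means inhibition below 40%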;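 further: fluorescence of freed AMC excited at 355 nm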
# m-calpain inh: calpain II (pig) inhibition; purified calpain II, fluorogenic peptide substrate, 30 min; AID 1236; 220,000 compounds, 0.37% hits; inhibition, % at 16 µM;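 active means inhibition above about 50%, limit read from the data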
# Thrombin inh: thrombin (human) inhibition; 220,000 compounds, 0.26% hits; alpha-thrombin, Boc-VPR-AMC fluorogenic substrate cleavage; inhibition, % at 5 µM;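 active means inhibition at or above 40%; inactive means inhibition below 40%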
#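 Assay system: human alpha-thrombin enzyme. Reagent: Boc-VPR-AMC substrate, 15 µM final. Compound dosing: one concentration per compound, 5 µM, with 0.2% DMSO. Incubation: room-temperature reaction. Technique: AMC fluorescence, 355/460 nm. Measure: % inhibition relative to enzyme controls and enzyme-free blanks.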
# FXIIa inh: factor XIIa (human) inhibition; purified FXIIa, Boc-QGR-AMC fluorogenic substrate, 2 h; inhibition, % at 5 µM; 220,000 compounds, 0.3% hits; AID 800; in the data active means inhibition above about 40%
# Target sequence (P00748 20-372 limits assumed): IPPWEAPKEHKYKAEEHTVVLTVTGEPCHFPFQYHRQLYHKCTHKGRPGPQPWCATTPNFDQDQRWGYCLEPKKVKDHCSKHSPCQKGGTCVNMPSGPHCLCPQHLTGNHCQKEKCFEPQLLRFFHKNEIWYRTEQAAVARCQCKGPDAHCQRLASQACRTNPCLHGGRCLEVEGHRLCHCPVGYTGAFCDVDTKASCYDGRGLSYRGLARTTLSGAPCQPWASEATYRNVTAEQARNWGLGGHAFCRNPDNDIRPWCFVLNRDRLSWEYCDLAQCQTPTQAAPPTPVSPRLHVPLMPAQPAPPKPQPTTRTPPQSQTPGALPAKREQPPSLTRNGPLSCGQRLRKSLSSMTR
# Target sequence (P00748 373-615 limits assumed): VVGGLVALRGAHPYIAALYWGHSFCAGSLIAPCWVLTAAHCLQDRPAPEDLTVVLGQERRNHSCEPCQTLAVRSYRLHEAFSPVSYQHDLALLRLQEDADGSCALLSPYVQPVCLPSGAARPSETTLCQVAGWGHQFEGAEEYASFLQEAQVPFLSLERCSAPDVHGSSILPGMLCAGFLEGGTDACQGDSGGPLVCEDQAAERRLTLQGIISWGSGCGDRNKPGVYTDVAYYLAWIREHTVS
# KLK5 inh: kallikrein 5 (human) inhibition | Q9Y337 | recombinant hK5, fluorogenic AMC substrate cleavage | AID 873 | inhibition, % at 5 µM | 210,000 compounds, 0.59% hits;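 active means inhibition of 40% or more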
# Furin inhibitor: blocks human furin protease activity; P09958; purified furin, fluorogenic substrate cleavage; inhibition, % at 20 µM or 30 µM; 220,000 compounds, 0.061% hits; in the data active means inhibition above about 25%
# A number is an active result; . = inactive; / = not tested or not shown. Compounds with a hit are over-represented: about 1.4% of the library has one in this group of screens.
SMILES,FXIa inh,m-calpain inh,Thrombin inh,FXIIa inh,KLK5 inh,Furin inhibitor
O=C(COC(=O)c1cccc2ccccc12)NCC1CCCO1 (stereo not given),.,.,.,.,.,.
COc1ccccc1C1C(C(N)=O)=C(C)Nc2nc(-c3ccccc3Cl)nn21 (stereo not given),.,.,.,.,.,.
C=CCn1c(O)c(N=NC(=S)Nc2ccccc2F)c2ccccc21,.,.,.,.,.,.
COc1ccc(C(=O)NCCN2CCCC2)cc1OC,.,.,.,.,.,.
O=C(COC(=O)c1ncc(Cl)c(Cl)c1Cl)Nc1ccccc1OC(F)F,.,.,.,.,.,.
Cc1ccccc1Oc1ncnc2oc(-c3ccccc3)cc12,.,.,.,.,59,.
COc1ccc(C2=NOC(C(=O)Nc3cccnc3Cl)C2)cc1 (stereo not given),.,.,.,.,.,.
Cc1c(=O)n(OCc2ccccc2F)c2ccccc2[n+]1[O-],.,73,.,.,.,.
COCC(=O)N1CCN(c2nc3ccccc3o2)CC1,.,.,.,.,.,.
O=[N+]([O-])c1ccc(NCCNCCOc2nonc2-c2ccccc2)c([N+](=O)[O-])c1,.,.,/,.,.,.
O=C(O)c1ccccc1CSc1nc2ccccc2n1Cc1ccccc1C(=O)O,.,.,.,.,/,.
CCOC(=O)Cn1nc(C)cc1NC(=O)c1cccnc1,.,.,.,.,.,.
CC(=O)Nc1ccc(C(=O)OCC(=O)NCc2ccc(Cl)cc2)cc1,.,.,.,.,.,.
O=C(Nc1ccccc1N1CCOCC1)c1ccc2nc[nH]c2c1,.,.,56,.,.,.
CC(NC(=O)/C=C/c1ccco1)c1nc2ccccc2n1Cc1ccccc1F (stereo not given),.,.,.,.,.,.
NS(=O)(=O)c1ccc(NC(=O)COC(=O)/C(=C/c2cccs2)c2cccs2)cc1,.,.,.,.,.,.
CCCOc1ccc(OCCN2CCCC(C)C2)cc1 (stereo not given),.,50,.,.,.,.
CCCCc1nc(N)c(C#N)c(-c2ccco2)c1CCC,.,.,.,.,.,.
O=C(NCc1ccc(C(F)(F)F)cc1)C12CN(Cc3ccccc3)CC1C(c1cccc([N+](=O)[O-])c1)=NO2 (stereo not given),.,.,.,.,42.1,.
O=C(NCC(=O)N1CCN(S(=O)(=O)/C=C/c2ccccc2)CC1)c1ccccc1F,.,.,/,57,.,.
CC12CCC(C(=O)N(CC3CO3)C1=O)C2(C)C (stereo not given),.,.,.,.,.,.
CCCn1c(SCC(=O)N2CCCc3ccccc32)nc2c1c(=O)n(C)c(=O)n2C,/,/,/,/,/,.
CN(CC1CCCO1)S(=O)(=O)c1ccc(C(=O)Nc2ccc3c(c2)OCO3)cc1 (stereo not given),.,.,.,.,61.2,.
COc1ccc(C2C(C#N)=C(N)N(c3cccnc3)C3=C2C(=O)CC(C)(C)C3)cc1OC (stereo not given),.,.,.,.,.,.
COc1ccccc1-c1cc(C(=O)NCc2ccco2)no1,.,.,.,.,48,.
SMILES,FXIa inh,m-calpain inh,Thrombin inh,FXIIa inh,KLK5 inh,Furin inhibitor
CCCN(C#N)c1nc(NCC)nc(NC(C)C)n1,.,52,.,.,.,.
Cc1c(C)n(C(=O)CN2CCC(C)CC2)c2ccccc12,.,.,.,.,.,.
COC(=O)C1C(=O)/C(=C/N(C)C)C(=O)CC1(C)C (stereo not given),.,.,.,.,.,37.7
O=C(CCSc1ccccc1)Nc1nnc(-c2cccs2)o1,.,.,.,.,.,.
Cc1ccc(S(=O)(=O)CCN2C=CC(C(F)(F)F)=NCC2)cc1,.,.,.,41,.,.
O=C(Nc1ccc(Cl)cc1)Nc1nc(-c2sccc2Br)cs1,.,.,.,.,.,.
O=C1NC(=S)S/C1=C\c1ccc(SCc2ccco2)o1,.,52,.,.,.,.
CC1=CC(=O)C(C(C)C)=CC1=NC(=O)c1ccc(C)cc1,.,.,.,.,.,.
CCN(C(=O)COC(=O)/C=C/c1c(C)nn(-c2ccccc2)c1C)C1CCS(=O)(=O)C1 (stereo not given),43,.,.,.,.,.
Cc1ccc(-c2noc(CN(C(=O)CCCCCN3C(=O)c4ccccc4C3=O)C(C)C)n2)cc1,.,54.5,.,.,.,.
COc1ccc(CNC(=O)CCCn2nc([N+](=O)[O-])cc2C)cc1,.,60,.,.,.,.
O=C1N/C(=C/c2ccc(N3CCOCC3)o2)C(=O)N1c1cccc(Cl)c1,.,.,.,.,.,.
Cc1cc(C)c(NC(=O)NC(=O)C(Cl)(Cl)Cl)c(C)c1,.,.,.,.,.,.
Cc1cc2c(C)ccc(C)c2nc1SCC(=O)c1cccs1,.,51,.,.,.,.
CCCC(=O)NC(=S)Nc1ccc(Cl)cn1,.,.,.,.,111.7,.
Cc1nn(CCc2nn[nH]n2)c2nc(-c3ccc(Br)cc3)cc(C(F)(F)F)c12,.,.,.,41,.,.
O=c1c2c3c(sc2n(CCN2CCCCC2)c(=O)n1Cc1ccco1)CCCCC3,.,.,.,.,44,.
Cc1ccc(C)c(S(=O)(=O)N2CCCOC2CNC(=O)C(=O)NCc2cccnc2)c1 (stereo not given),.,.,.,.,43,.
O=C(C1CC(c2cccc(Br)c2)=NO1)N1CCc2ccccc2C1 (stereo not given),.,.,.,.,.,.
Nc1nonc1-c1noc(CCCCCN2C(=O)c3ccccc3C2=O)n1,.,51.2,.,.,.,.
COc1ccc(N(CC(=O)Nc2ccc3c(c2)OCCO3)S(=O)(=O)c2c(C)nn(C)c2C)cc1,.,.,.,46,.,.
Cc1nn(Cc2ccc(C(=O)Nc3nccs3)cc2)c(C)c1Cl,.,.,104,.,44,.
COc1ccc(N(CC(=O)Nc2ccccc2C(N)=O)S(=O)(=O)c2ccc(C)c([N+](=O)[O-])c2)cc1,.,.,/,.,.,.
Cc1ccc(N(CCCCN2C(=O)c3ccccc3C2=O)C(=O)c2ccc(Cl)s2)cc1,.,50,.,.,.,.
CCc1ccc[n+](-c2[nH]c(=O)sc2/C=N/NC([S-])=Nc2ccccc2)c1,.,.,.,.,.,.
Cc1cccc(NC(=O)c2ccc(C3SCC(=O)N3CCc3ccccc3)cc2)c1C (stereo not given),.,.,.,.,.,.
Cc1ccc(C(=O)C(=O)c2ccc(C)c(N)c2)cc1N,53,.,.,40,.,.
CCN(CC)CCCNC(=O)Cn1ccc2ccccc2c1=O,.,.,.,.,.,.
